Results from ChEMBL document CHEMBL3526041, “Absorption, metabolism and excretion of [(14)C]mirabegron (YM178), a potent and selective β(3)-adrenoceptor agonist, after oral administration to healthy male volunteers” (Drug Metab Dispos, 2012).
Each block holds one molecule with its values, some of them ahead of it.

Experiments:
[1] = Tmax in healthy human plasma at 160 mg, po as single dose; assay type: ADME, organism-based; design: dosed compound name [14C]Mirabegron
How it was run: (§1)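 Four healthy men fasted overnight, then took one oral dose of 160 mg mirabegron containing 1.85 MBq [14C]mirabegron, dissolved in 20 mM sodium citrate pH 4.5. Blood was drawn into lithium heparin tubes from 0 to 168 h. Total radioactivity in whole blood and plasma was counted by liquid scintillation. Unchanged drug in plasma was measured by validated LC-MS/MS (1–500 ng/ml). Parameters were derived noncompartmentally; values are mean ± S.D., n=4.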

[2] = Cmax in healthy human plasma at 160 mg, po as single dose; assay type: ADME, organism-based; design: dose 160 mg, route oral, dosed compound name [14C]Mirabegron; how it was run: as §1
[3] = AUC (infinity) in healthy human plasma at 160 mg, po as single dose; assay type: ADME, organism-based; design: dose 160 mg, route oral, time infinity, dosed compound name [14C]Mirabegron; how it was run: as §1
[4] = Terminal elimination phase half life in healthy human plasma at 160 mg, po as single dose; assay type: ADME, organism-based; design: dosed compound name [14C]Mirabegron; conditions: read-out: beta t1/2 (converted); how it was run: as §1
[5] = Terminal elimination phase half life in healthy human urine at 160 mg, po as single dose; assay type: ADME, organism-based; design: dosed compound name [14C]Mirabegron; conditions: read-out: beta t1/2 (converted)
How it was run: (§2)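 Same single oral 160 mg [14C]mirabegron solution in four fasted healthy men. Urine was collected over 0–6, 6–12 and 12–24 h, then in 24-h intervals to 408 h. Radioactivity was measured by scintillation counting. Unchanged drug was measured by LC-MS/MS (2–1000 ng/ml). Half-life came from log-linear regression of the terminal phase, and renal clearance was also calculated.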

[6] = Apparent oral clearance in healthy human plasma at 160 mg, po as single dose; assay type: ADME, organism-based; design: dosed compound name [14C]Mirabegron; how it was run: as §1
[7] = Apparent volume of distribution during terminal phase in healthy human plasma at 160 mg, po as single dose; assay type: ADME, organism-based; design: dosed compound name [14C]Mirabegron; conditions: read-out: Vz/F; how it was run: as §1
[8] = Renal clearance in healthy human plasma at 160 mg, po as single dose; assay type: ADME, organism-based, Kidney; design: dosed compound name [14C]Mirabegron; how it was run: as §2
[9] = Drug recovery in healthy human urine at 160 mg, po as single dose measured up to 408 hrs; assay type: ADME, organism-based; design: dosed compound name [14C]Mirabegron; conditions: read-out: Compound recovery
How it was run: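 One oral dose of 160 mg [14C]mirabegron (1.85 MBq) given as a solution to four healthy men. Urine and feces were collected to 408 h; feces were homogenized and combusted. Expired air was trapped in hyamine hydroxide at set times to 96 h. All samples were counted by liquid scintillation. Cumulative excretion is given as % of administered radioactivity, mean ± S.D., n=4.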

[10] = Drug recovery in healthy human urine at 160 mg, po as single dose measured up to 48 hrs; assay type: ADME, organism-based; design: dosed compound name [14C]Mirabegron; conditions: read-out: Compound recovery
How it was run: (§3)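 Urine was collected at 0–6, 6–12, 12–24 and 24–48 h after a single oral 160 mg [14C]mirabegron dose in four men, with dichlorvos added. Samples underwent solid-phase extraction and radio-HPLC (C18, 40°C), with eluate fractions counted by scintillation. Each peak, as a percentage of eluted radioactivity, was converted to % of dose without recovery correction; mean ± S.D.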

Plasma [11] = experiment: Drug recovery in healthy human plasma at 160 mg, po as single dose measured at 2 hrs; assay type: ADME, organism-based; design: dosed compound name [14C]Mirabegron; conditions: in vivo
How it was run: (§4)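 Plasma taken at 2, 4, 8 and 12 h from the four subjects was pooled at each time point, with dichlorvos added. Pools underwent solid-phase extraction, then HPLC with fractions counted by low-level liquid scintillation. Each peak is expressed as % of the radioactivity injected onto HPLC.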

Plasma [12] = experiment: Drug recovery in healthy human plasma at 160 mg, po as single dose measured at 4 hrs; assay type: ADME, organism-based; design: dosed compound name [14C]Mirabegron; conditions: in vivo; how it was run: as §4
Plasma [13] = experiment: Drug recovery in healthy human plasma at 160 mg, po as single dose measured at 8 hrs; assay type: ADME, organism-based; design: dosed compound name [14C]Mirabegron; conditions: in vivo; how it was run: as §4
Plasma [14] = experiment: Drug recovery in healthy human plasma at 160 mg, po as single dose measured at 12 hrs; assay type: ADME, organism-based; design: dosed compound name [14C]Mirabegron; conditions: in vivo; how it was run: as §4
[15] = Absolute oral bioavailability in rat at 10 mg/kg; assay type: ADME, organism-based; design: dosed compound name [14C]Mirabegron; conditions: in vivo
[16] = Absolute oral bioavailability in rat at 30 mg/kg; assay type: ADME, organism-based; design: dosed compound name [14C]Mirabegron; conditions: in vivo
[17] = Absolute oral bioavailability in dog at 0.25 mg/kg; assay type: ADME, organism-based, Canis lupus familiaris; design: dosed compound name [14C]Mirabegron; conditions: in vivo
[18] = Absolute oral bioavailability in dog at 0.5 mg/kg; assay type: ADME, organism-based, Canis lupus familiaris; design: dosed compound name [14C]Mirabegron; conditions: in vivo
[19] = Absolute oral bioavailability in dog at 1 mg/kg; assay type: ADME, organism-based, Canis lupus familiaris; design: dosed compound name [14C]Mirabegron; conditions: in vivo
[20] = Absolute oral bioavailability in rat at 3 mg/kg; assay type: ADME, organism-based; design: dosed compound name [14C]Mirabegron; conditions: in vivo
[21] = Drug recovery in healthy human urine treated with [14C]mirabegron at 160 mg, po as single dose measured up to 48 hrs; assay type: ADME, organism-based; design: dosed compound name [14C]Mirabegron; conditions: in vivo; how it was run: as §3
Plasma [22] = experiment: Drug recovery in healthy human plasma treated with [14C]mirabegron at 160 mg, po as single dose measured at 2 hrs; assay type: ADME, organism-based; design: dosed compound name [14C]Mirabegron; conditions: in vivo; how it was run: as §4
Plasma [23] = experiment: Drug recovery in healthy human plasma treated with [14C]mirabegron at 160 mg, po as single dose measured at 4 hrs; assay type: ADME, organism-based; design: dosed compound name [14C]Mirabegron; conditions: in vivo; how it was run: as §4
Plasma [24] = experiment: Drug recovery in healthy human plasma treated with [14C]mirabegron at 160 mg, po as single dose measured at 8 hrs; assay type: ADME, organism-based; design: dosed compound name [14C]Mirabegron; conditions: in vivo; how it was run: as §4
Plasma [25] = experiment: Drug recovery in healthy human plasma treated with [14C]mirabegron at 160 mg, po as single dose measured at 12 hrs; assay type: ADME, organism-based; design: dosed compound name [14C]Mirabegron; conditions: in vivo; how it was run: as §4

- Tmax [1]: 1 h
- Cmax [2]: 371 ng/mL
- AUC(0-inf) [3]: 2280 ng·h/mL
- half-life [4]: 47.9 h
- half-life [5]: 72.9 h
- CL/F [6]: 1180 mL/min
- Vd/F [7]: 4820 L
- CL renal [8]: 295 mL/min
- dose excreted at 408 h [9]: 25%
- dose excreted at 48 h [10]: 18.4%
- Compound recovery (Plasma [11]): 46.4%
- Compound recovery (Plasma [12]): 30.9%
- Compound recovery (Plasma [13]): 28.6%
- Compound recovery (Plasma [14]): 31%
- bioavailability [15]: 48.4%
- bioavailability [16]: 75.7%
- bioavailability [17]: 41.8%
- bioavailability [18]: 64.6%
- bioavailability [19]: 77.1%
- bioavailability [20]: 23%
Structure (SMILES): Nc1nc(CC(=O)Nc2ccc(CCNC[C@H](O)c3ccccc3)cc2)cs1 [MIRABEGRON]

- Compound recovery [21]: 0.6%
- Compound recovery (Plasma [22]): Below limit of detection
- Compound recovery (Plasma [23]): Below limit of detection
- Compound recovery (Plasma [24]): Below limit of detection
- Compound recovery (Plasma [25]): Below limit of detection
Structure (SMILES): CC(=O)Nc1ccc(CC(=O)O)cc1 [ACTARIT]

- Compound recovery [21]: 1.3%
- Compound recovery (Plasma [22]): 2.2%
- Compound recovery (Plasma [23]): 1.4%
- Compound recovery (Plasma [24]): Below limit of detection
- Compound recovery (Plasma [25]): Below limit of detection
Structure (SMILES): Nc1nc(CC(=O)Nc2ccc(CC(=O)O)cc2)cs1.O=C(O)C(F)(F)F

- Compound recovery [21]: 1.7%
- Compound recovery (Plasma [22]): 3.3%
- Compound recovery (Plasma [23]): 4.3%
- Compound recovery (Plasma [24]): 6.2%
- Compound recovery (Plasma [25]): 7.6%
Structure (SMILES): Cl.Nc1ccc(CCNC[C@H](O)c2ccccc2)cc1
